In ChEMBL document CHEMBL5674867, “The SUV39H1 inhibitor chaetocin induces differentiation and shows synergistic cytotoxicity with other epigenetic drugs in acute myeloid leukemia cells” (Blood Cancer J, 2015):
The source made the active and inactive calls. The calls are words filed in the database; no cut-off is given here.

How the values were obtained:
Assay type in all cases: functional, cell-based
HL-60 [1] = experiment: Induction of myeloid differentiation in human HL-60 cells at 20 nM in combination with 0.5 uM SAHA measured after 12 hrs by Liu's staining method
Outline: (§1)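 Cells received single epigenetic inhibitors or combinations and were collected by cytospin. After Liu's staining (reagent A 1 min, reagent B 2.5 min), differentiated cells were counted under a light microscope. Mean ± s.e. of three independent experiments.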

KG-1a [2] = experiment: Induction of myeloid differentiation in human KG-1a cells at 20 nM in combination with 0.5 uM SAHA measured after 12 hrs by Liu's staining method; outline: as §1
U-937 [3] = experiment: Induction of myeloid differentiation in human U-937 cells at 20 nM in combination with 0.5 uM SAHA measured after 12 hrs by Liu's staining method; outline: as §1
U-937 [4] = experiment: Induction of myeloid differentiation in human U-937 cells at 50 nM measured after 12 hrs by Liu's staining method; outline: as §1
KG-1a [5] = experiment: Induction of myeloid differentiation in human KG-1a cells at 50 nM measured after 12 hrs by Liu's staining method; outline: as §1
HL-60 [6] = experiment: Induction of myeloid differentiation in human HL-60 cells at 50 nM measured after 12 hrs by Liu's staining method; outline: as §1
HL-60 [7] = experiment: Induction of myeloid differentiation in human HL-60 cells at 50 nM in combination with 20 nM chaetocin measured after 12 hrs by Liu's staining method; outline: as §1
U-937 [8] = experiment: Cytotoxicity against human U-937 cells at 20 nM assessed as decrease in cell viability in combination with 50 nM JQ-1 measured after 24 hrs by MTT assay
KG-1a [9] = experiment: Cytotoxicity against human KG-1a cells at 20 nM assessed as decrease in cell viability in combination with 50 nM JQ-1 measured after 24 hrs by MTT assay
HL-60 [10] = experiment: Cytotoxicity against human HL-60 cells at 20 nM assessed as decrease in cell viability in combination with 50 nM JQ-1 measured after 24 hrs by MTT assay
KG-1a [11] = experiment: Induction of myeloid differentiation in human KG-1a cells at 50 nM in combination with 20 nM chaetocin measured after 12 hrs by Liu's staining method; outline: as §1
U-937 [12] = experiment: Induction of myeloid differentiation in human U-937 cells at 50 nM in combination with 20 nM chaetocin measured after 12 hrs by Liu's staining method; outline: as §1
U-937 [13] = experiment: Induction of myeloid differentiation in human U-937 cells at 0.5 uM measured after 12 hrs by Liu's staining method
Outline: (§2)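 Cells treated for 12 h, spun onto slides by cytospin, stained with Liu's reagent A for 1 min and then reagent B for 2.5 min. Morphology read by light microscopy. KG-1a was grown in IMDM with 15% FBS; HL-60 and U937 in RPMI with 10% FBS.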

KG-1a [14] = experiment: Induction of myeloid differentiation in human KG-1a cells at 0.5 uM measured after 12 hrs by Liu's staining method; outline: as §2
HL-60 [15] = experiment: Induction of myeloid differentiation in human HL-60 cells at 0.5 uM measured after 12 hrs by Liu's staining method; outline: as §2

CN1C(=O)[C@@]23C[C@]4([C@]56C[C@@]78SS[C@@](CO)(C(=O)N7[C@H]5Nc5ccccc56)N(C)C8=O)c5ccccc5N[C@@H]4N2C(=O)[C@]1(CO)SS3.O=C(CCCCCCC(=O)Nc1ccccc1)NO
Activity (HL-60 [1]): inactive | Activity (KG-1a [2]): inactive | Activity (U-937 [3]): inactive

Cc1sc2c(c1C)C(c1ccc(Cl)cc1)=N[C@@H](CC(=O)OC(C)(C)C)c1nnc(C)n1-2
Activity (U-937 [4]): Active | Activity (KG-1a [5]): Active | Activity (HL-60 [6]): Active

CN1C(=O)[C@@]23C[C@]4([C@]56C[C@@]78SS[C@@](CO)(C(=O)N7[C@H]5Nc5ccccc56)N(C)C8=O)c5ccccc5N[C@@H]4N2C(=O)[C@]1(CO)SS3.Cc1sc2c(c1C)C(c1ccc(Cl)cc1)=N[C@@H](CC(=O)OC(C)(C)C)c1nnc(C)n1-2
Activity (HL-60 [7]): inactive | Activity (U-937 [8]): inactive | Activity (KG-1a [9]): Active | Activity (HL-60 [10]): Active | Activity (KG-1a [11]): inactive | Activity (U-937 [12]): inactive

O=C(CCCCCCC(=O)Nc1ccccc1)NO
Activity (U-937 [13]): Active | Activity (KG-1a [14]): Active | Activity (HL-60 [15]): Active
